Experiments:
[1] = Biodistribution after day 1 in mouse tumor; assay type: ADME, organism-based
Summary of the method: (§1)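 Female outbred CD-1 nude mice (18-20 g) bearing subcutaneous human pancreatic adenocarcinoma UB 290896 (2 × 2 mm pieces, right flank; used at tumor diameter 4.5-5.5 mm). Aqueous solution (∼1 mmol L-1) given subcutaneously at 15 µmol kg-1 per day for 3 days. Mice killed 1, 3, 6 or 9 days after the last injection. Five mice per time point, plus 5 noninjected controls.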

[2] = Biodistribution after day 3 in mouse blood; assay type: ADME, organism-based; summary of the method: as §1
[3] = Biodistribution after day 3 in mouse brain; assay type: ADME, organism-based; summary of the method: as §1
[4] = Biodistribution after day 3 in mouse heart; assay type: ADME, organism-based; summary of the method: as §1
[5] = Biodistribution after day 3 in mouse kidney; assay type: ADME, organism-based; summary of the method: as §1
[6] = Biodistribution after day 3 in mouse liver; assay type: ADME, organism-based; summary of the method: as §1
[7] = Biodistribution after day 3 in mouse lung; assay type: ADME, organism-based; summary of the method: as §1
[8] = Biodistribution after day 3 in mouse muscle; assay type: ADME, organism-based, Muscle tissue; summary of the method: as §1
[9] = Biodistribution after day 3 in mouse spleen; assay type: ADME, organism-based; summary of the method: as §1
[10] = Biodistribution after day 3 in mouse tumor; assay type: ADME, organism-based; summary of the method: as §1
[11] = Biodistribution after day 6 in mouse blood; assay type: ADME, organism-based; summary of the method: as §1
[12] = Biodistribution after day 6 in mouse brain; assay type: ADME, organism-based; summary of the method: as §1
[13] = Biodistribution after day 6 in mouse heart; assay type: ADME, organism-based; summary of the method: as §1
[14] = Biodistribution after day 6 in mouse kidney; assay type: ADME, organism-based; summary of the method: as §1
[15] = Biodistribution after day 6 in mouse lung; assay type: ADME, organism-based; summary of the method: as §1
[16] = Biodistribution after day 6 in mouse muscle; assay type: ADME, organism-based, Muscle tissue; summary of the method: as §1
[17] = Biodistribution after day 6 in mouse spleen; assay type: ADME, organism-based; summary of the method: as §1
[18] = Biodistribution after day 6 in mouse tumor; assay type: ADME, organism-based; summary of the method: as §1
[19] = Biodistribution after day 1 in mouse blood; assay type: ADME, organism-based; summary of the method: as §1
[20] = Biodistribution after day 1 in mouse brain; assay type: ADME, organism-based; summary of the method: as §1
[21] = Biodistribution after day 1 in mouse heart; assay type: ADME, organism-based; summary of the method: as §1
[22] = Biodistribution after day 1 in mouse kidney; assay type: ADME, organism-based; summary of the method: as §1
[23] = Biodistribution after day 1 in mouse liver; assay type: ADME, organism-based; summary of the method: as §1
[24] = Biodistribution after day 1 in mouse lung; assay type: ADME, organism-based; summary of the method: as §1
[25] = Biodistribution after day 1 in mouse muscle; assay type: ADME, organism-based, Muscle tissue; summary of the method: as §1
[26] = Biodistribution after day 1 in mouse spleen; assay type: ADME, organism-based; summary of the method: as §1
[27] = Biodistribution after day 6 in mouse liver; assay type: ADME, organism-based; summary of the method: as §1
[28] = Biodistribution after day 9 in mouse tumor; assay type: ADME, organism-based; summary of the method: as §1
[29] = Biodistribution after day 9 in mouse blood; assay type: ADME, organism-based; summary of the method: as §1
[30] = Biodistribution after day 9 in mouse brain; assay type: ADME, organism-based; summary of the method: as §1
[31] = Biodistribution after day 9 in mouse heart; assay type: ADME, organism-based; summary of the method: as §1
[32] = Biodistribution after day 9 in mouse kidney; assay type: ADME, organism-based; summary of the method: as §1
[33] = Biodistribution after day 9 in mouse liver; assay type: ADME, organism-based; summary of the method: as §1
[34] = Biodistribution after day 9 in mouse lung; assay type: ADME, organism-based; summary of the method: as §1
[35] = Biodistribution after day 9 in mouse muscle; assay type: ADME, organism-based, Muscle tissue; summary of the method: as §1
[36] = Biodistribution after day 9 in mouse spleen; assay type: ADME, organism-based; summary of the method: as §1

| concentration at 1 day [1] [ng/g] | concentration at 3 day [2] [ng/g] | concentration at 3 day [3] [ng/g] | concentration at 3 day [4] [ng/g] | concentration at 3 day [5] [ng/g] | concentration at 3 day [6] [ng/g] | concentration at 3 day [7] [ng/g] | concentration at 3 day [8] [ng/g] | concentration at 3 day [9] [ng/g] | concentration at 3 day [10] [ng/g] | concentration at 6 day [11] [ng/g] | concentration at 6 day [12] [ng/g] | concentration at 6 day [13] [ng/g] | concentration at 6 day [14] [ng/g] | concentration at 6 day [15] [ng/g] | concentration at 6 day [16] [ng/g] | concentration at 6 day [17] [ng/g] | concentration at 6 day [18] [ng/g] | concentration at 1 day [19] [ng/g] | concentration at 1 day [20] [ng/g] | SMILES | also measured |
| --- | --- | --- | --- | --- | --- | --- | --- | --- | --- | --- | --- | --- | --- | --- | --- | --- | --- | --- | --- | --- | --- |
| 32000 | 2000 | 770 | 9000 | 1900 | 430 | 8000 | 21000 | 7800 | 66000 | 2200 | 750 | 6400 | 1500 | 6000 | 17000 | 8000 | 330000 | 1440 | 550 | CCc1c(CC)c2cc3nc(cc4[nH]c(c(C)c4CC)c4[nH]c(cc5nc(cc1[nH]2)C(CCC(=O)NC1C(O)OC(CO)C(O)C1O)=C5C)c(CC)c4C)C(C)=C3CCC(=O)NC1C(O)OC(CO)C(O)C1O (stereo not given) | concentration at 9 day [28]: 23000 ng/g; concentration at 9 day [29]: 1500 ng/g; concentration at 9 day [30]: 520 ng/g; concentration at 9 day [31]: 6000 ng/g; concentration at 9 day [32]: 2800 ng/g; concentration at 9 day [33]: 470 ng/g; concentration at 9 day [34]: 8000 ng/g; concentration at 9 day [35]: 11000 ng/g; concentration at 9 day [36]: 9700 ng/g; concentration at 1 day [21]: 5400 ng/g; concentration at 1 day [22]: 1100 ng/g; concentration at 1 day [23]: 290 ng/g; concentration at 1 day [24]: 4900 ng/g; concentration at 1 day [25]: 8000 ng/g; concentration at 1 day [26]: 3600 ng/g; concentration at 6 day [27]: 370 ng/g |
| 34000 | 900 | 410 | 1450 | 3100 | 800 | 1700 | 4200 | 16000 | 131000 | 980 | 320 | 1700 | 4300 | 1400 | 5100 | 12000 | 260000 | 1090 | 420 | C=CC1=C(C)c2cc3nc(cc4[nH]c(cc5[nH]c(cc1n2)c(C)c5CCC(=O)NC1C(O)OC(CO)C(O)C1O)c(CCC(=O)NC1C(O)OC(CO)C(O)C1O)c4C)C(C=C)=C3C (stereo not given) [PORPHYRIN] | concentration at 9 day [28]: 37000 ng/g; concentration at 9 day [29]: 800 ng/g; concentration at 9 day [30]: 370 ng/g; concentration at 9 day [31]: 2400 ng/g; concentration at 9 day [32]: 510 ng/g; concentration at 9 day [33]: 960 ng/g; concentration at 9 day [34]: 2300 ng/g; concentration at 9 day [35]: 3600 ng/g; concentration at 9 day [36]: 9000 ng/g; concentration at 1 day [21]: 2700 ng/g; concentration at 1 day [22]: 700 ng/g; concentration at 1 day [23]: 1100 ng/g; concentration at 1 day [24]: 2000 ng/g; concentration at 1 day [25]: 3500 ng/g; concentration at 1 day [26]: 22000 ng/g; concentration at 6 day [27]: 1320 ng/g |

The next lines start with the compound.

| SMILES | concentration at 1 day [1] [ng/g] | concentration at 3 day [2] [ng/g] | concentration at 3 day [3] [ng/g] | concentration at 3 day [4] [ng/g] | concentration at 3 day [5] [ng/g] | concentration at 3 day [6] [ng/g] | concentration at 3 day [7] [ng/g] | concentration at 3 day [8] [ng/g] | concentration at 3 day [9] [ng/g] | concentration at 3 day [10] [ng/g] | concentration at 6 day [11] [ng/g] | concentration at 6 day [12] [ng/g] | concentration at 6 day [13] [ng/g] | concentration at 6 day [14] [ng/g] | concentration at 6 day [15] [ng/g] | concentration at 6 day [16] [ng/g] | concentration at 6 day [17] [ng/g] | concentration at 6 day [18] [ng/g] | concentration at 1 day [19] [ng/g] | concentration at 1 day [20] [ng/g] | also measured |
| --- | --- | --- | --- | --- | --- | --- | --- | --- | --- | --- | --- | --- | --- | --- | --- | --- | --- | --- | --- | --- | --- |
| CCc1c(CC)c2cc3nc(cc4[nH]c(c(C)c4CC)c4[nH]c(cc5nc(cc1[nH]2)C(CCC(=O)NCCN(CCN)CCN)=C5C)c(CC)c4C)C(C)=C3CCC(=O)NCCN(CCN)CCN | 58000 | 3400 | 400 | 10700 | 5700 | 13000 | 13000 | 36000 | 8000 | 89000 | 1170 | 160 | 5200 | 1700 | 3200 | 22000 | 3900 | 49000 | 950 | 870 | concentration at 1 day [21]: 3100 ng/g; concentration at 1 day [22]: 2800 ng/g; concentration at 1 day [23]: 1030 ng/g; concentration at 1 day [24]: 2500 ng/g; concentration at 1 day [25]: 3600 ng/g; concentration at 1 day [26]: 4100 ng/g; concentration at 6 day [27]: 10000 ng/g |
| CCc1c(CC)c2cc3nc(cc4[nH]c(c(C)c4CC)c4[nH]c(cc5nc(cc1[nH]2)C(CCC(=O)NCCOCCOCCO)=C5C)c(CC)c4C)C(C)=C3CCC(=O)NCCOCCOCCO | 22000 | 9300 | 4300 | 7800 | 59000 | 61000 | 11000 | 9300 | 11000 | 130000 | 3400 | 4300 | 4800 | 52000 | 19000 | 3400 | 14000 | 180000 | 7000 | 2700 | concentration at 1 day [21]: 8000 ng/g; concentration at 1 day [22]: 3100 ng/g; concentration at 1 day [23]: 14000 ng/g; concentration at 1 day [24]: 13000 ng/g; concentration at 1 day [25]: 10000 ng/g; concentration at 1 day [26]: 4600 ng/g; concentration at 6 day [27]: 16000 ng/g |
| CCC1=C(CC)c2cc3[nH]c(cc4[nH]c(c(C)c4CC)c4[nH]c(cc5nc(cc1n2)C(CCC(=O)NCCOCCOCCN)=C5C)c(CC)c4C)c(C)c3CCC(=O)NCCOCCOCCN | 4200 | 3020 | 5000 | 15500 | 6800 | 25000 | 19000 | 29000 | 11000 | 114000 | 2450 | 2400 | 9200 | 3800 | 7000 | 45000 | 3300 | 51000 | 1690 | 500 | concentration at 1 day [21]: 2000 ng/g; concentration at 1 day [22]: 640 ng/g; concentration at 1 day [23]: 210 ng/g; concentration at 1 day [24]: 1700 ng/g; concentration at 1 day [25]: 1900 ng/g; concentration at 1 day [26]: 1300 ng/g; concentration at 6 day [27]: 4200 ng/g |
| CCc1c(CC)c2cc3nc(cc4[nH]c(c(C)c4CC)c4[nH]c(cc5nc(cc1[nH]2)C(CCC(=O)N(CCO)CCO)=C5C)c(CC)c4C)C(C)=C3CCC(=O)N(CCO)CCO [SAPPHYRIN] | 109000 | 900 | 270 | 960 | 330 | 1500 | 710 | 760 | 1390 | 220000 | 500 | 290 | 760 | 460 | 710 | 710 | 960 | 130000 | 500 | 240 | concentration at 1 day [21]: 950 ng/g; concentration at 1 day [22]: 440 ng/g; concentration at 1 day [23]: 1420 ng/g; concentration at 1 day [24]: 480 ng/g; concentration at 1 day [25]: 1020 ng/g; concentration at 1 day [26]: 1290 ng/g; concentration at 6 day [27]: 1200 ng/g |

Source: ChEMBL document CHEMBL1135601, “Synthesis and biolocalization of water-soluble sapphyrins” (J Med Chem, 2002)
